According to ChEMBL document CHEMBL5058577, “EUbOPEN Chemogenomics Library 2 (Multiplex)” (2022):

Test system: HEK-293T
Experiment: Multiplex assay against HEK293T
Format: toxicity, cell-based
Conditions: human
Outline: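 Live cells were stained at seeding with Hoechst33342, BioTracker Green Microtubule Cytoskeleton Dye, MitoTracker Red and Annexin V Alexa Fluor 680, then imaged on a CQ1 microscope at 37°C and 5% CO2 after compound addition. CellPathfinder machine-learning gating split cells into Hoechst high-intensity objects or normal cells. Normal cells were split into healthy, pyknosed or fragmented nuclei, and pyknosed cells into mitotic or apoptotic. Tubulin, mitochondrial-mass and membrane-permeability phenotypes are per cents of healthy-nucleus cells.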

[1] = 12 h, 1 µM, compound concentration 1 uM, replicate 1
[2] = 12 h, 1 µM, compound concentration 1 uM, replicate 2
[3] = 12 h, 10 µM, compound concentration 10 uM, replicate 1
[4] = 12 h, 10 µM, compound concentration 10 uM, replicate 2
[5] = 24 h, 1 µM, compound concentration 1 uM, replicate 1
[6] = 24 h, 1 µM, compound concentration 1 uM, replicate 2
[7] = 24 h, 10 µM, compound concentration 10 uM, replicate 1
[8] = 24 h, 10 µM, compound concentration 10 uM, replicate 2
[9] = 48 h, 1 µM, compound concentration 1 uM, replicate 1
[10] = 48 h, 1 µM, compound concentration 1 uM, replicate 2
[11] = 48 h, 10 µM, compound concentration 10 uM, replicate 1
[12] = 48 h, 10 µM, compound concentration 10 uM, replicate 2

Compound: CC(C)(C)c1ccc(S(=O)(=O)Nc2ccc(Cl)cc2C(=O)c2cc[n+]([O-])cc2)cc1 [VERCIRNON]
- Population Apoptotic (%) [1]: 32%
- Population Fragmented Nuclei (%) [1]: 10%
- Population Healthy Nuclei (%) [1]: 77%
- Population Hoechst High Intensity Objects (%) [1]: 7%
- Population Membrane Permeable-Phenotype (%) [1]: 0%
- Population Mitochondria Different-Phenotype (%) [1]: 33%
- Population Mitotic Cells (%) [1]: 68%
- Population Normal (%) [1]: 92%
- Population Pyknosed Nuclei (%) [1]: 12%
- Population Tubulin-Different-Phenotype (%) [1]: 21%
- Total Cell Count [1]: 428
- Population Apoptotic (%) [2]: 52%
- Population Fragmented Nuclei (%) [2]: 5%
- Population Healthy Nuclei (%) [2]: 84%
- Population Mitochondria Different-Phenotype (%) [2]: 51%
- Population Mitotic Cells (%) [2]: 47%
- Population Pyknosed Nuclei (%) [2]: 10%
- Population Tubulin-Different-Phenotype (%) [2]: 22%
- Total Cell Count [2]: 424
- Population Apoptotic (%) [3]: 30%
- Population Fragmented Nuclei (%) [3]: 6%
- Population Healthy Nuclei (%) [3]: 83%
- Population Hoechst High Intensity Objects (%) [3]: 6%
- Population Membrane Permeable-Phenotype (%) [3]: 0%
- Population Mitochondria Different-Phenotype (%) [3]: 35%
- Population Mitotic Cells (%) [3]: 69%
- Population Normal (%) [3]: 93%
- Population Pyknosed Nuclei (%) [3]: 10%
- Population Tubulin-Different-Phenotype (%) [3]: 37%
- Total Cell Count [3]: 451
- Population Apoptotic (%) [4]: 39%
- Population Fragmented Nuclei (%) [4]: 4%
- Population Healthy Nuclei (%) [4]: 82%
- Population Hoechst High Intensity Objects (%) [4]: 5%
- Population Membrane Permeable-Phenotype (%) [4]: 1%
- Population Mitochondria Different-Phenotype (%) [4]: 51%
- Population Mitotic Cells (%) [4]: 60%
- Population Normal (%) [4]: 94%
- Population Pyknosed Nuclei (%) [4]: 13%
- Population Tubulin-Different-Phenotype (%) [4]: 27%
- Total Cell Count [4]: 344
- Population Apoptotic (%) [5]: 41%
- Population Fragmented Nuclei (%) [5]: 8%
- Population Healthy Nuclei (%) [5]: 81%
- Population Hoechst High Intensity Objects (%) [5]: 6%
- Population Membrane Permeable-Phenotype (%) [5]: 0%
- Population Mitochondria Different-Phenotype (%) [5]: 21%
- Population Mitotic Cells (%) [5]: 58%
- Population Normal (%) [5]: 93%
- Population Pyknosed Nuclei (%) [5]: 9%
- Population Tubulin-Different-Phenotype (%) [5]: 15%
- Total Cell Count [5]: 522
- Population Apoptotic (%) [6]: 28%
- Population Hoechst High Intensity Objects (%) [6]: 5%
- Population Mitochondria Different-Phenotype (%) [6]: 32%
- Population Mitotic Cells (%) [6]: 71%
- Population Normal (%) [6]: 94%
- Population Tubulin-Different-Phenotype (%) [6]: 16%
- Total Cell Count [6]: 521
- Population Apoptotic (%) [7]: 22%
- Population Fragmented Nuclei (%) [7]: 10%
- Population Healthy Nuclei (%) [7]: 77%
- Population Hoechst High Intensity Objects (%) [7]: 3%
- Population Membrane Permeable-Phenotype (%) [7]: 1%
- Population Mitochondria Different-Phenotype (%) [7]: 15%
- Population Mitotic Cells (%) [7]: 77%
- Population Normal (%) [7]: 96%
- Population Pyknosed Nuclei (%) [7]: 12%
- Population Tubulin-Different-Phenotype (%) [7]: 20%
- Total Cell Count [7]: 594
- Population Apoptotic (%) [8]: 28%
- Population Fragmented Nuclei (%) [8]: 7%
- Population Healthy Nuclei (%) [8]: 82%
- Population Hoechst High Intensity Objects (%) [8]: 5%
- Population Membrane Permeable-Phenotype (%) [8]: 0%
- Population Mitochondria Different-Phenotype (%) [8]: 31%
- Population Mitotic Cells (%) [8]: 71%
- Population Normal (%) [8]: 94%
- Population Pyknosed Nuclei (%) [8]: 9%
- Population Tubulin-Different-Phenotype (%) [8]: 23%
- Total Cell Count [8]: 437
- Population Apoptotic (%) [9]: 28%
- Population Fragmented Nuclei (%) [9]: 16%
- Population Healthy Nuclei (%) [9]: 76%
- Population Hoechst High Intensity Objects (%) [9]: 2%
- Population Membrane Permeable-Phenotype (%) [9]: 0%
- Population Mitochondria Different-Phenotype (%) [9]: 16%
- Population Mitotic Cells (%) [9]: 71%
- Population Normal (%) [9]: 97%
- Population Pyknosed Nuclei (%) [9]: 7%
- Population Tubulin-Different-Phenotype (%) [9]: 13%
- Total Cell Count [9]: 834
- Population Apoptotic (%) [10]: 32%
- Population Fragmented Nuclei (%) [10]: 14%
- Population Healthy Nuclei (%) [10]: 81%
- Population Membrane Permeable-Phenotype (%) [10]: 2%
- Population Mitochondria Different-Phenotype (%) [10]: 14%
- Population Mitotic Cells (%) [10]: 67%
- Population Pyknosed Nuclei (%) [10]: 4%
- Population Tubulin-Different-Phenotype (%) [10]: 12%
- Total Cell Count [10]: 877
- Population Apoptotic (%) [11]: 21%
- Population Fragmented Nuclei (%) [11]: 13%
- Population Healthy Nuclei (%) [11]: 81%
- Population Hoechst High Intensity Objects (%) [11]: 3%
- Population Membrane Permeable-Phenotype (%) [11]: 2%
- Population Mitochondria Different-Phenotype (%) [11]: 12%
- Population Mitotic Cells (%) [11]: 78%
- Population Normal (%) [11]: 96%
- Population Pyknosed Nuclei (%) [11]: 5%
- Population Tubulin-Different-Phenotype (%) [11]: 14%
- Total Cell Count [11]: 929
- Population Apoptotic (%) [12]: 25%
- Population Fragmented Nuclei (%) [12]: 12%
- Population Healthy Nuclei (%) [12]: 80%
- Population Hoechst High Intensity Objects (%) [12]: 2%
- Population Membrane Permeable-Phenotype (%) [12]: 1%
- Population Mitochondria Different-Phenotype (%) [12]: 18%
- Population Mitotic Cells (%) [12]: 75%
- Population Normal (%) [12]: 97%
- Population Pyknosed Nuclei (%) [12]: 7%
- Population Tubulin-Different-Phenotype (%) [12]: 15%
- Total Cell Count [12]: 586
